ChEMBL document CHEMBL1154253, “Synthesis and serotonin transporter activity of sulphur-substituted alpha-alkyl phenethylamines as a new class of anticancer agents” (Eur J Med Chem, 2009)

Tests used:
[1] = target: Sodium-dependent serotonin transporter (Rattus norvegicus, UniProt P31652); assay: Inhibition of [3H]5-HT reuptake at rat SERT expressed in HEK293 cells after 2 mins by liquid scintillation counting; assay type: cell-based
HEK293 = assay: Cytotoxicity against human HEK293 cells after 48 hrs by neutral red assay; assay type: cell-based; details: HEK293, 48 h, read-out: pEC50 (converted)
Summary of the method: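 Neutral Red uptake: 5 × 10⁴ cells/well grown 24–36 h to sub-confluence, then treated 48 h. Cells incubated 3 ± 1 h with NR dye, washed and solubilised in 50% ethanol–1% acetic acid, and absorbance read at 540 nm (690 nm background). Viability given as % of vehicle-treated cells. pEC50 obtained by sigmoidal regression (Hill slope 1) using 4 concentrations in triplicate on two independent days. SERT-line values compared with parental HEK293 by two-way ANOVA with Bonferroni test. Sodium azide 30 mM and Triton-X 2% as positive controls.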

SH-SY5Y = assay: Cytotoxicity against human SH-SY5Y cells after 48 hrs by neutral red assay; assay type: functional, cell-based
MCF7 [2] = assay: Antiproliferative activity against human MCF7 cells at 50 uM after 24 hrs by alamar blue assay; assay type: functional
Summary of the method: (§1)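 Alamar Blue viability: 1–5 × 10⁴ cells/well seeded, drug-treated for the stated time, then 10 µl Alamar Blue added and incubated 4–6 h at 37 °C in the dark. Fluorescence read at ex 544/em 590 nm, medium-only background subtracted, untreated cells = 100% viability. Taxol 10 µM as positive control. Mean ± S.E.M. of six points (triplicate on two independent days).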

[3] = Antiproliferative activity against human MUTU-I cells assessed as cell viability at 50 uM after 24 hrs by alamar blue assay; assay type: functional; details: read-out: Activity; summary of the method: as §1
DG-75 [4] = assay: Antiproliferative activity against human DG75 cells assessed as cell viability at 50 uM after 72 hrs by alamar blue assay; assay type: functional; details: DG-75, 72 h, read-out: Activity; summary of the method: as §1
[5] = Antiproliferative activity against human MUTU-I cells at 50 uM after 24 hrs by alamar blue assay; assay type: functional; summary of the method: as §1
DG-75 [6] = assay: Antiproliferative activity against human DG75 cells at 50 uM after 72 hrs by alamar blue assay; assay type: functional; summary of the method: as §1
[7] = Antiproliferative activity against […] cells at 50 uM after 24 hrs by alamar blue assay; assay type: functional, 4T1; summary of the method: as §1
MDA-MB-231 = assay: Antiproliferative activity against human MDA-MB-231 cells at 50 uM after 24 hrs by alamar blue assay; assay type: functional; summary of the method: as §1
DG-75 [8] = assay: Induction of apoptosis in human DG75 cells after 72 hrs by annexin V-propidium iodide staining-based FACS analysis; assay type: functional, cell-based; details: DG-75, 72 h
[9] = Induction of apoptosis in human MUTU-I cells after 24 hrs by annexin V-propidium iodide staining-based FACS analysis; assay type: functional, cell-based
HL-60 [10] = assay: Induction of apoptosis in human HL60 cells after 24 hrs by annexin V-propidium iodide staining-based FACS analysis; assay type: functional, cell-based; details: HL-60, 24 h
DG-75 [11] = assay: Induction of apoptosis in human DG75 cells at 10 to 50 uM after 72 hrs by annexin V-propidium iodide staining-based FACS analysis; assay type: functional
[12] = Induction of apoptosis in human MUTU-I cells at 10 to 50 uM after 24 hrs by annexin V-propidium iodide staining-based FACS analysis; assay type: functional
HL-60 [13] = assay: Induction of apoptosis in human HL60 cells at 10 to 50 uM after 24 hrs by annexin V-propidium iodide staining-based FACS analysis; assay type: functional
DG-75 [14] = assay: Induction of apoptosis in human DG75 cells at 50 uM after 72 hrs by annexin V-propidium iodide staining-based FACS analysis; assay type: functional
PBMC = assay: Cytotoxicity against human PBMC at 10 uM after 24 hrs by alamar blue assay; assay type: cell-based
Summary of the method: (§2)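 PBMCs from a healthy donor, separated on Ficoll and resuspended in IMDM with FCS and penicillin/streptomycin. Seeded at 1–5 × 10⁴ cells/200 µl and treated 24 h. Alamar Blue added, fluorescence read at ex 544/em 590 nm, background subtracted, untreated cells = 100% viability. Mean + S.E.M.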

[15] = Cytotoxicity against human PBMC assessed as cell viability at 50 uM after 24 hrs by alamar blue assay; assay type: cell-based; details: read-out: Activity; summary of the method: as §2
MCF7 [16] = assay: Antiproliferative activity against human MCF7 cells assessed as cell viability at 50 uM after 24 hrs by alamar blue assay; assay type: functional; details: MCF7, 24 h, read-out: Activity; summary of the method: as §1

Sodium-dependent serotonin transporter, sequence (P31652 whole entry): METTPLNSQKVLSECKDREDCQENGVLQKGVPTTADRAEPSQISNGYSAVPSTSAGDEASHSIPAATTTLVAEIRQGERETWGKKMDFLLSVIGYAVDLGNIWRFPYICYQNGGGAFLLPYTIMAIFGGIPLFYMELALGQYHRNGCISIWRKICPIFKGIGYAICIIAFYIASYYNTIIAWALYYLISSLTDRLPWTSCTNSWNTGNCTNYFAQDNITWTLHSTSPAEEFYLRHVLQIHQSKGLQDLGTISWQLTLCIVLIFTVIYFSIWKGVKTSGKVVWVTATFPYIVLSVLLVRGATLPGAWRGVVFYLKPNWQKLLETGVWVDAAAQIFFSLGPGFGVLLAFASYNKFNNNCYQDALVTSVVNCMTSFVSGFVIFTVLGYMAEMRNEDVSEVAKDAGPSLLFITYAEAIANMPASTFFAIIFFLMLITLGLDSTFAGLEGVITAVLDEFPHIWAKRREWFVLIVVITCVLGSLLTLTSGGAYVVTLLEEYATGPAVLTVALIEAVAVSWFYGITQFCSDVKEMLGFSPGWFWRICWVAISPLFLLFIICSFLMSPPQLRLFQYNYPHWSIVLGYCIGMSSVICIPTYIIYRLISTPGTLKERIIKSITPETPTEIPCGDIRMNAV

SMILES: CC(N)Cc1ccc(Sc2ccccc2)cc1 (stereo unspecified)
- IC50 [1]: 14.3 µM
- EC50 (HEK293): 2.75 µM
- EC50 (SH-SY5Y; read-out: EC50): 1 µM
- EC50 (SH-SY5Y; read-out: pEC50 (converted)): 13.2 µM
- Activity (MCF7 [2]): 40%
- viability at 50 µM [3]: 10%
- viability at 50 µM (DG-75 [4]): 10%
- Activity [5]: 90%
- Activity (DG-75 [6]): 90%
- Activity [7]: 90%
- Activity (MDA-MB-231): 90%
- EC50 (DG-75 [8]): 23.7 µM
- EC50 [9]: 14.2 µM
- EC50 (HL-60 [10]): 19.6 µM
- Activity (DG-75 [11]): 40%
- Activity [12]: 40%
- Activity (HL-60 [13]): 40%
- Activity (DG-75 [14]): 40%
- Activity (PBMC): Non-toxic
- viability at 24 h, 50 µM [15]: 50%
- viability at 50 µM (MCF7 [16]): < 10%
